Data set [1] addresses T1, Prostaglandin E synthase (Homo sapiens) (UniProt O14684).
T1 sequence (whole entry): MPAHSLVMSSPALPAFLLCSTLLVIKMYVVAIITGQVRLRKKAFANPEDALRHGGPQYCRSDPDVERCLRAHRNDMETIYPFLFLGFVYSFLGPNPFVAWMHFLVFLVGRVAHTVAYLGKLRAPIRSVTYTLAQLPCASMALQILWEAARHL
As to the kind of experiment: Inhibition of human mPGES1 expressed in 293 cell microsomes at 10 uM preincubated for 15 mins followed by PGH2 substrate addition measured after 3 secs by enzyme immunoassay relative to control. The gist of the method:
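Single-point screen at 10 μM against human mPGES-1, reported as % inhibition. Only compounds reaching the ≥70% cutoff went on to IC50 determination. Data are means ± SD from triplicate determinations.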

Data set [2] concerns the target T2, Prostaglandin E synthase (Homo sapiens, UniProt O14684).
T2 sequence (O14684 whole entry): T1 sequence (whole entry)
The experiment in a line: Inhibition of human mPGES1 expressed in 293 cell microsomes preincubated for 15 mins followed by PGH2 substrate addition measured after 3 secs by enzyme immunoassay. In short, it runs like this: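 Compounds were first screened against human mPGES-1 at 10 μM, and IC50 values were determined only for those giving ≥70% inhibition. Protein preparation and assay followed earlier reports. Values are means ± SD of single determinations run in triplicate.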

Data set [3] has as its system COX1/COX2. The experiment in a line: Inhibition of ovine COX1/human COX2 assessed as reduction in PGF2alpha production at 100 uM preincubated for 10 mins followed by arachidonic acid substrate addition measured after 2 mins by colorimetric assay relative to control. To be noted: sheep (COX1) / human (COX2), ovine COX1/human COX2 enzyme, probe arachidonic acid.

As usually defined, the inhibition is how much of the control response was suppressed. By IC50 is commonly meant the concentration that inhibits the measured activity by half. The low end stands for greater potency, the high end for weaker potency.

Take `CCOc1ccc(-c2nn(-c3ccc(Cl)cc3)cc2/C=C2/SC(=O)NC2=O)cc1`: in data set [1], the inhibition was > 70%. In data set [2], this compound returned an IC50 of 1590 nM. As for `CCCCCCCCOc1ccc(-c2nn(-c3ccc(Cl)cc3)cc2C=C2C(=O)NC(=S)NC2=O)cc1`, the inhibition in data set [1] is > 70%. In addition, the inhibition at 2 min, 100 µM in data set [3] stood at 0%. Take `CCOc1ccc(-c2nn(-c3ccc(Cl)cc3)cc2/C=C2/SC(=S)NC2=O)cc1`: in data set [1], the inhibition is > 70%. The compound also came in with a 50% inhibitory concentration (IC50) in data set [2] of 1040 nM. For `O=C1NC(=O)C(=Cc2cn(-c3ccc(Cl)cc3)nc2-c2ccc(OCc3ccccc3)cc2)C(=O)N1`, in data set [1], the inhibition is > 70%. Also, the IC50 in data set [2] is 598 nM. Consider `CCCCOc1ccc(-c2nn(-c3ccccc3)cc2C=C2C(=O)NC(=O)NC2=O)cc1`, for which the inhibition in data set [1] is > 70%.

In the case of `CCOc1ccc(-c2nn(-c3ccc(Cl)cc3)cc2/C=C2/SC(=O)N(CC(=O)O)C2=O)cc1`, the inhibition in data set [1] was > 70%. Also, in data set [3], the inhibition at 2 min, 100 µM was determined as 6.8%. Further, the IC50 in data set [2] was determined as 41 nM. For the compound `CCCCCCOc1ccc(-c2nn(-c3ccc(Cl)cc3)cc2C=C2C(=O)NC(=S)NC2=O)cc1`, the inhibition in data set [1] was > 70%. In addition, in data set [3], the inhibition at 2 min, 100 µM is 0.7%. Turning to `CCCCCCOc1ccc(-c2nn(-c3ccc(Cl)cc3)cc2C=C2C(=O)NC(=O)NC2=O)cc1`, in data set [1], the inhibition is > 70%. Same read-out and setting: to `CCCCOc1ccc(-c2nn(-c3ccc(Cl)cc3)cc2C=C2C(=O)NC(=O)NC2=O)cc1` belongs > 70%. As for `CCOc1ccc(-c2nn(-c3ccc(Cl)cc3)cc2C=C2C(=O)NC(=O)NC2=O)cc1`, the inhibition in data set [1] is > 70%. With `CCCCOc1ccc(-c2nn(-c3ccccc3)cc2C=C2C(=O)NC(=S)NC2=O)cc1`, in data set [1], the inhibition is > 70%. The inhibition at 2 min, 100 µM in data set [3] was 16%.

Consider `CCCCOc1ccc(-c2nn(-c3ccc(Cl)cc3)cc2C=C2C(=O)NC(=S)NC2=O)cc1`, for which the inhibition in data set [1] is > 70%. In addition, the inhibition at 2 min, 100 µM in data set [3] came to 4.4%.

On to `CCCCCCCCCCOc1ccc(-c2nn(-c3ccc(Cl)cc3)cc2C=C2C(=O)NC(=O)NC2=O)cc1`, for which the inhibition in data set [1] was > 70%. For the compound `CCCCCCOc1ccc(-c2nn(-c3ccc(Cl)cc3)cc2/C=C2/SC(=O)NC2=O)cc1`, the inhibition in data set [1] is > 70%. Also, in data set [2], 1390 nM corresponded to half-maximal inhibition (IC50). As to `O=C1NC(=S)NC(=O)C1=Cc1cn(-c2ccc(Cl)cc2)nc1-c1ccc(OCc2ccccc2)cc1`, in data set [1], the inhibition was > 70%. Moreover, the IC50 in data set [2] stood at 797 nM. `CCOc1ccc(-c2nn(-c3ccc(Cl)cc3)cc2/C=C(\C#N)C(N)=O)cc1`: in data set [1], the inhibition was found to be 32%.

For the compound `O=C1NC(=S)NC(=O)C1=Cc1cn(-c2ccc(Cl)cc2)nc1-c1ccccc1`, the inhibition in data set [1] is > 70%. Besides, the IC50 in data set [2] was 561 nM. In the case of `CCCCCCOc1ccc(-c2nn(-c3ccc(Cl)cc3)cc2/C=C(\C#N)C(=O)O)cc1`, the inhibition in data set [1] is > 70%. Also, in data set [3], the inhibition at 2 min, 100 µM stood at 19%. Moreover, the IC50 in data set [2] amounted to 83 nM.

For the compound `CCOc1ccc(-c2nn(-c3ccc(Cl)cc3)cc2C=C2C(=O)NC(=S)NC2=O)cc1`, the inhibition in data set [1] is > 70%. Moreover, the inhibition at 2 min, 100 µM in data set [3] is 1%. With `CCCCCCCCOc1ccc(-c2nn(-c3ccc(Cl)cc3)cc2C=C2C(=O)NC(=O)NC2=O)cc1`, in data set [1], the inhibition is > 70%. As to `CCCCCCCCCCOc1ccc(-c2nn(-c3ccc(Cl)cc3)cc2C=C2C(=O)NC(=S)NC2=O)cc1`, the inhibition in data set [1] was > 70%. The inhibition at 2 min, 100 µM in data set [3] stood at 11%. On to `CCCCCCOc1ccc(-c2nn(-c3ccc(Cl)cc3)cc2/C=C2/SC(=S)NC2=O)cc1`, for which the inhibition in data set [1] was > 70%. The compound further returned an IC50 in data set [2] of 1730 nM. Compound `CCCCCCOc1ccc(-c2nn(-c3ccc(Cl)cc3)cc2/C=C(\C#N)C(N)=O)cc1` showed an inhibition in data set [1] of 14%. For `CCCCCCOc1ccc(-c2nn(-c3ccc(Cl)cc3)cc2C=C(C#N)C#N)cc1`, in data set [1], the inhibition was found to be 64%. On to `O=C1NC(=O)C(=Cc2cn(-c3ccc(Cl)cc3)nc2-c2ccccc2)C(=O)N1`, for which the inhibition in data set [1] is > 70%. The IC50 in data set [2] is 337 nM.

As to `CCCCCCOc1ccc(-c2nn(-c3ccc(Cl)cc3)cc2/C=C2/SC(=O)N(CC(=O)O)C2=O)cc1`, the inhibition in data set [1] was > 70%. Further, the inhibition at 2 min, 100 µM in data set [3] stood at 1.2%. In addition, in data set [2], the IC50 turned out to be 36 nM. Take `CCOc1ccc(-c2nn(-c3ccc(Cl)cc3)cc2/C=C(\C#N)C(=O)O)cc1`: the inhibition in data set [1] was > 70%. In addition, in data set [2], 283 nM corresponded to half-maximal inhibition (IC50).

In the case of `CCOc1ccc(-c2nn(-c3ccc(Cl)cc3)cc2C=C(C#N)C#N)cc1`, in data set [1], the inhibition worked out at 51%.

These data come from ChEMBL document CHEMBL4184290, “Design, synthesis, and discovery of 5-((1,3-diphenyl-1H-pyrazol-4-yl)methylene)pyrimidine-2,4,6(1H,3H,5H)-triones and related derivatives as novel inhibitors of mPGES-1” (Bioorg Med Chem Lett, 2018).
